Screening data from PubChem.
AP complement: alternative pathway complement inhibition, orthogonal assay; Human serum alternative complement pathway, LPS-coated ELISA, C3 deposition; tested in compound mixtures; inhibition, % at 5 µM; 62,000 compounds, 0.08% hits;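 active means inhibition above 30% in each of the two pooled mixtures holding the compound, so the lower value exceeds 30%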;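 further: 0% = serum in Mg-EGTA without compound and 100% = EDTA serum blank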
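Assay system: human serum alternative complement pathway, C3 deposition on LPS-coated wells; Dosing: 5 µM per compound in ten-compound mixtures; Detection: Anti-C3 ELISA, OD 450 nm; Buffer or medium: Mg2+-EGTA GVB++ buffer containing human serum at 1:15 dilution; Timing: 1 h at 37 °C; Replication: two different pools per compound.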
Ec RNAP inh: blocks E. coli RNA polymerase transcription; 62,000 compounds, 0.2% hits; fluorescence transcription assay; inhibition, %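 (tested at 10 µM)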; in the data active means inhibition above about 20%;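 further: 0% = enzyme without compound and 100% = no enzyme blank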
HePTP inh: inhibitors of human HePTP phosphatase. recombinant HePTP phosphatase activity, OD absorbance. 110,000 compounds, 0.64% hits. P35236. inhibition, % at 20 µM. AID 521; in the data active means inhibition above about 50%;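 further: plate controls were vehicle for no effect and reference inhibitor for full effect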
Target sequence (P35236 whole entry, looked up): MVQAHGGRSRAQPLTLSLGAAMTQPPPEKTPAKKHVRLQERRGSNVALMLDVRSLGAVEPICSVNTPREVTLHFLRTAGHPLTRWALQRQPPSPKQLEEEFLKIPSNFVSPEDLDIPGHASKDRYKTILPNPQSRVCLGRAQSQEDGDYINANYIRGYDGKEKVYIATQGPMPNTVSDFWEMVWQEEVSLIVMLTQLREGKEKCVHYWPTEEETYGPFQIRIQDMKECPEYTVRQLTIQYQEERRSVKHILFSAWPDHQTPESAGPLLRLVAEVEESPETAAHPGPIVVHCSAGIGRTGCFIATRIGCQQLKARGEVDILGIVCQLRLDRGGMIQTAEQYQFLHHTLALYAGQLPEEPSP
MMP-13 inhibitor: MMP13 (human) collagenase inhibition | MMP-13 fTHP FRET cleavage, Mca fluorescence | inhibition, % at 4 µM | 65,000 compounds, 0.07% hits | AID 570;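 active means inhibition above the mean of compound-free control plate wells plus 3 SD, cut at about 14% in these data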;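 further: 0% = DMSO wells and 100% = wells with reference MMP-13 inhibitor after basal subtraction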
RORA act: RORA (human) activation; CHO-K1 Gal4-RORA LBD luciferase reporter, luminescence; percent increase over mock-subtracted basal signal; activation, % at 10 µM; 65,000 compounds, 1.5% hits; AID 560;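 active means activation above the mean of all tested compounds plus 3 SD, cut at about 49% in these data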;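 further: 0% = DMSO-treated RORA cells and 100% = added signal equal to DMSO minus mock-transfected cells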
SF1 activator: activators of human nuclear receptor SF-1; 65,000 compounds, 1.9% hits; CHO-K1 Gal4-SF-1 LBD luciferase reporter; % increase over DMSO SF-1-specific signal; activation, % at 10 µM; AID 522;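 active means activation above the mean activation of all tested compounds plus 3 SD, cut at about 50% in these data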
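Material: CHO-K1 cells with Gal4–hSF-1 LBD chimera plus Gal4-driven luciferase / Input: 4,000 CHO-K1 cells per well / Incubation: compound exposure 20 h at 37 °C / Signal: luminescence read 15 min after SteadyLite luciferase reagent, after room-temperature equilibration / Read-out: percent activation versus DMSO / Benchmarks: DMSO negative control and −SF1 background wells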
Numbers without * were called inactive; i = inactive; nt = no result given; ! = not active in a repeat. This is a sample that favours compounds with a hit; in the whole collection about 2.4% have one here.

SMILES	AP complement	Ec RNAP inh	HePTP inh	MMP-13 inhibitor	RORA act	SF1 activator
COC(=O)c1ccc(NC(=O)c2ccc3c(c2)OCO3)cc1	2	4	2	3	46	53*
CCOC(=O)/C(=N/O)C1=NC(C)(C)Cc2cc(OC)c(OC)cc21	nt	nt	7	nt	nt	nt
O=C(Nc1ccc(Br)cc1)c1cc2ccccc2o1	nt	nt	-12	nt	nt	nt
COc1ccc(Cl)cc1NC(=O)C1CCCO1 (configuration not stated)	-1	-3	4	4	-9	-21
CCOC(=O)c1[nH]c(C)c(C(=O)Nc2ccccc2C)c1C	2	21*	17	4	81*	26
Cc1cccc(-n2ncc3c(NCc4cccs4)ncnc32)c1	4	7	6	-8	46	22
OC(COCC1CC=CCC1)Cn1c2ccccc2c2ccccc21 (configuration not stated)	nt	nt	5	nt	nt	nt
N#CCc1ccc(NC(=O)Nc2cccc(Cl)c2)cc1	2	6	8	4	7	79*
O=C(c1ccc2c(c1)OCO2)N1CCN(c2ccc(Cl)cc2)CC1	6	5	102*!	-8	27	4
CC(=O)c1ccc(-c2nc3ccccc3n2C)o1	0	-94	9	i	28	25
CNc1nc(OC)nc(N2CCOCC2)n1	6	5	2	-2	-26	-13
CC(C)c1ccc(O)c(N)c1	24	6	4	8	-6	-10
O=C1/C(=C/c2ccc(Cl)cc2)SC(=S)N1C1CCCCC1	nt	nt	4	nt	nt	nt
CCc1ccc(C2NC(=O)c3c(sc4c3CCCC4)N2)cc1 (configuration not stated)	nt	nt	-5	nt	nt	nt
c1ccc2c(c1)CCCN2c1nc2ccccc2n2cnnc12	25	6	0	4	37	54*
O=C(Nc1ccccc1)Nc1cccc2cccnc12	8	11	11	1	86*	47
CCOC(=O)C1CCCN(c2nc3ccccc3nc2C(C#N)C(=O)OC(C)COC)C1 (configuration not stated)	18	21*	3	0	-11	-9
O=C1c2ccccc2C(=O)N1CCSc1nncs1	1	nt	2	-4	0	13
Cc1cc(C)n(-c2ccc(C(=O)NC3=NCCS3)cc2)n1	7	6	-2	-3	51*	33
CC#CCCCC(=O)Nc1cccc(C(=O)O)c1	6	9	15	-1	56*	9
O=C1OC(c2ccc(-c3ccccc3)cc2)c2ccccc21 (configuration not stated)	nt	nt	105*	nt	nt	nt
O=C(Nc1ccc(NC(=O)C2CC2)nc1)c1ccccn1	0	-1	-9	4	8	13
O=C(NCCN1CCCCC1)c1cc2ccccc2o1	nt	nt	-9	nt	nt	nt
O=C(Nc1nccs1)c1ccc(Cl)s1	20	4	8	7	47	58*
CC(Sc1ccccn1)C(=O)Nc1ccccc1 (configuration not stated)	8	3	-3	-2	34	57*
SMILES	AP complement	Ec RNAP inh	HePTP inh	MMP-13 inhibitor	RORA act	SF1 activator
CC1(C)CC(NC(=O)/C=C/c2ccccc2)CC(C)(C)N1	nt	nt	-4	nt	nt	nt
CCOc1ncccc1C(=O)OCC(=O)c1cc(C)n(Cc2ccco2)c1C	7	5	4	-8	91*	57*
CCC1CCc2c(sc(NC(=O)c3ccc(Br)o3)c2C(=O)OC)C1 (configuration not stated)	nt	nt	104*	nt	nt	nt
O=C(Cc1ccccc1)Nc1cc(C(F)(F)F)cc(C(F)(F)F)c1	nt	nt	0	nt	nt	nt
O=C1/C(=C\c2ccco2)CC2CC1C/C(=C/c1ccco1)C2=O	nt	nt	102*	nt	nt	nt
CC1(C)CC(=O)C(C=Nc2ccccc2C(=O)O)=C(O)C1	33	-2	8	-21	-15	-11
COC(=O)c1ccc(NC(=O)c2cccc(OC)c2)cc1	21	9	-4	3	49*	11
CN1C(=O)c2ccc(C(=O)NC3CCCCC3)cc2C1=O	41*	6	4	5	-8	6
CC1(C)Cc2nc3sc4c(SCC(=O)NCc5ccco5)ncnc4c3cc2CO1	28	-5	14	-2	28	81*
CN(C(=O)c1ccncc1)C1CC(C)(C)N(O)C(C)(C)C1	-7	21*	2	-6	-19	-9
CCN(CC)c1ccc(/C=N/N2C(=O)c3ccccc3C2=O)cc1	nt	nt	102*	nt	nt	nt
